In experiment [1] the test system is Rattus norvegicus. The experiment in a line: The percent fall in systolic blood pressure at 1.5 / 4 hr after peroral administration of 50 mg/kg in conscious renal hypertensive rats (RHR). The conditions noted are these: route oral. The format is functional, Artery. The method in brief:
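Conscious renal hypertensive rats, four per group, with starting systolic pressures of 160-200 mmHg, were given a single oral dose. The value is the percentage fall in systolic pressure at 1.5 h, 4 h, or both after dosing. Falls below 10% are reported as ±.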

Experiment [2] relates to Rattus norvegicus. The experiment in a line: The percent fall in systolic blood pressure at 1.5 / 4 hr after peroral administration of 75 mg/kg in conscious renal hypertensive rats (RHR). The experiment is classed as functional, Artery. The conditions noted are these: route oral. The essentials: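 Conscious renal hypertensive rats, four per group, dosed orally. Starting systolic pressures were 160–200 mmHg. Percentage fall in systolic pressure was taken at 1.5 and/or 4 h after dosing. Falls under 10% were scored as ±.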

The subject of experiment [3] is Rattus norvegicus. The experiment in a line: The percent fall in systolic blood pressure at 1.5 / 4 hr after peroral administration of 25 mg/kg in DOCA/saline hypertensive rats at 24 hr; Non significant, p>0.05. The arrangement: dose 25 mg/kg. The conditions noted are these: Artery, at 25 mg/kg. The format is functional, organism-based.
Experiment [4] concerns Rattus norvegicus. The experiment in a line: The percent fall in systolic blood pressure at 1.5 / 4 hr after peroral administration of 25 mg/kg in DOCA/saline hypertensive rats at 2 hr. The format is functional, Artery. The conditions noted are these: route oral. The essentials: (§1)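 DOCA/saline hypertensive rats, four per group, dosed orally at 50, 25 or 10 mg/kg. Mean starting systolic pressure was recorded for each group. Systolic pressure was then read 2, 6 and 24 h after dosing and reported as percentage fall from the starting value.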

In experiment [5] the test system is Rattus norvegicus. The experiment in a line: The percent fall in systolic blood pressure at 1.5 / 4 hr after peroral administration of 50 mg/kg in DOCA/saline hypertensive rats at 24 hr. The format is functional, Artery. The conditions noted are these: route oral. The method in brief: as §1
Experiment [6] relates to Rattus norvegicus. The experiment in a line: The percent fall in systolic blood pressure at 1.5 / 4 h after peroral administration of 50 mg/kg in DOCA/saline hypertensive rats at 2 hr. Conditions: route oral. The experiment is classed as functional, Artery.
The test system of experiment [7] is Rattus norvegicus. The experiment in a line: The percent fall in systolic blood pressure at 1.5 / 4 hr after peroral administration of 10 mg/kg in DOCA/saline hypertensive rats at 2 hr. The experiment is classed as functional, Artery. Conditions: route oral. The method in brief: as §1
The test system of experiment [8] is Rattus norvegicus. The experiment in a line: The percent fall in systolic blood pressure at 1.5 / 4 hr after peroral administration of 10 mg/kg in DOCA/saline hypertensive rats at 6 hr. Conditions: route oral. The experiment is classed as functional, Artery. The essentials: as §1
Experiment [9] has as its system Rattus norvegicus. The experiment in a line: The percent fall in systolic blood pressure at 1.5 / 4 hr after peroral administration of 10 mg/kg in DOCA/saline hypertensive rats at 24 hr. The conditions noted are these: route oral. The format is functional, Artery.
Experiment [10] deals with Rattus norvegicus. The experiment in a line: The percent fall in systolic blood pressure at 1.5 / 4 hr after peroral administration of 50 mg/kg in DOCA/saline hypertensive rats at 6 hr. Conditions: route oral. The format is functional, Artery.
The test system of experiment [11] is Rattus norvegicus. The experiment in a line: Starting systolic blood pressure at dose of 10 mg/kg. The format is functional, Artery. The essentials:
as §1

The subject of experiment [12] is Rattus norvegicus. The experiment in a line: Starting systolic blood pressure at dose of 25 mg/kg. The format is functional, Artery. The method in brief:
as §1

The test system of experiment [13] is Rattus norvegicus. The experiment in a line: Starting systolic blood pressure at dose of 50 mg/kg in rat. The experiment is classed as functional, Artery. The essentials: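 Mean systolic blood pressure before dosing for each group of four DOCA/saline hypertensive rats given 50 mg/kg orally. It indicates how far hypertension was established.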
Experiment [14] has as its system Rattus norvegicus. The experiment in a line: The percent fall in systolic blood pressure at 1.5 / 4 hr after peroral administration of 25 mg/kg in DOCA/saline hypertensive rats at 6 hr. The experiment is classed as functional, Artery. The conditions noted are these: route oral. The essentials: as §1

Compound `O=C(CCCN1CCC(NC(=S)Nc2ccccc2)CC1)c1ccccc1` registered an Activity with Rattus norvegicus [1] of 20.

As to `Cc1cccc(C)c1NC(=O)NC1CCN(CCc2c[nH]c3ccccc23)CC1`, in the experiment with Rattus norvegicus [2], the Activity is reported as less than 10.

In the case of `O=C(NC(=O)c1cccs1)NC1CCN(CCCC(=O)c2ccc(F)cc2)CC1`, the Fall result in the experiment on Rattus norvegicus [3] is “Not significant”; in the experiment with Rattus norvegicus [4], 35%; with Rattus norvegicus [5], 21%; with Rattus norvegicus [6], 49%; with Rattus norvegicus [7], 48%; in the experiment on Rattus norvegicus [8], 36%. Besides, the Fall with Rattus norvegicus [9] was found to be 16%; in the experiment with Rattus norvegicus [10], 45%; with Rattus norvegicus [14], 28%. Moreover, the SP amounted to 171 mmHg with Rattus norvegicus [11], 174 mmHg with Rattus norvegicus [12] and 179 mmHg in the experiment with Rattus norvegicus [13].

Values taken from ChEMBL document CHEMBL1121617, “Antihypertensive ureidopiperidines” (1980).
